Source: PubChem
This excerpt belongs to a sample that is enriched for hits.
HCT116 bCat-KO – beta-catenin-lacking colon tumor cell growth suppression; HCT116 beta-catenin knockout viability, CellTiter-Glo, 60 h; stronger effect = lower value; AID 818; viability, % at 10 µM; 140,000 compounds, 1.5% hits;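 active means viability at or under a set limit, the compound median less 4 SD, cut at about 6% in these data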;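 further: 0% = Hyamine 1622 control at 20 µM and 100% = untreated cell control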
H69AR inhibit – growth inhibitors of human H69AR lung tumor cells; H69AR lung tumor viability, ATP luminescence, 72 h; stronger effect = lower value; AID 598; 85,000 compounds, 6% hits; viability, % at 10 µM;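 active means viability at or below 40%; inactive means viability above 40%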;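 further: multidrug resistant small cell line overexpressing MRP-1 efflux transporter; 100% = mean luminescence of untreated control wells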
PTEN del growth – PTEN-deleted cell growth suppression; HCT116 PTEN-null viability, CellTiter-Glo, 60 h; stronger effect = lower value; viability, % at 10 µM; 140,000 compounds, 1.2% hits; AID 827;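 active means viability at or below a set limit, 4 SD under the median of all tested compounds, cut at about 3.7% in these data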;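 further: PTEN knockout HCT116 line with beta catenin targeted HCT116 as companion control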
Pyk2 oligo antag – blocks oligomerization of human Pyk2 in cells | Q14289 | Q293 cells, Pyk2 FERM NanoBiT luminescence; stronger effect = lower value | z-score (the deposit names both 25 µM and 10 µM) | 99,000 compounds, 0.83% hits | AID 1347419;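 active means Z-score of -3 or lower, scaled per plate to the spread of control and sample wells; inactive means z-score above -3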;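 further: negative z-score means lost luminescence so less FERM oligomerization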
Target sequence (Q14289 whole entry, looked up): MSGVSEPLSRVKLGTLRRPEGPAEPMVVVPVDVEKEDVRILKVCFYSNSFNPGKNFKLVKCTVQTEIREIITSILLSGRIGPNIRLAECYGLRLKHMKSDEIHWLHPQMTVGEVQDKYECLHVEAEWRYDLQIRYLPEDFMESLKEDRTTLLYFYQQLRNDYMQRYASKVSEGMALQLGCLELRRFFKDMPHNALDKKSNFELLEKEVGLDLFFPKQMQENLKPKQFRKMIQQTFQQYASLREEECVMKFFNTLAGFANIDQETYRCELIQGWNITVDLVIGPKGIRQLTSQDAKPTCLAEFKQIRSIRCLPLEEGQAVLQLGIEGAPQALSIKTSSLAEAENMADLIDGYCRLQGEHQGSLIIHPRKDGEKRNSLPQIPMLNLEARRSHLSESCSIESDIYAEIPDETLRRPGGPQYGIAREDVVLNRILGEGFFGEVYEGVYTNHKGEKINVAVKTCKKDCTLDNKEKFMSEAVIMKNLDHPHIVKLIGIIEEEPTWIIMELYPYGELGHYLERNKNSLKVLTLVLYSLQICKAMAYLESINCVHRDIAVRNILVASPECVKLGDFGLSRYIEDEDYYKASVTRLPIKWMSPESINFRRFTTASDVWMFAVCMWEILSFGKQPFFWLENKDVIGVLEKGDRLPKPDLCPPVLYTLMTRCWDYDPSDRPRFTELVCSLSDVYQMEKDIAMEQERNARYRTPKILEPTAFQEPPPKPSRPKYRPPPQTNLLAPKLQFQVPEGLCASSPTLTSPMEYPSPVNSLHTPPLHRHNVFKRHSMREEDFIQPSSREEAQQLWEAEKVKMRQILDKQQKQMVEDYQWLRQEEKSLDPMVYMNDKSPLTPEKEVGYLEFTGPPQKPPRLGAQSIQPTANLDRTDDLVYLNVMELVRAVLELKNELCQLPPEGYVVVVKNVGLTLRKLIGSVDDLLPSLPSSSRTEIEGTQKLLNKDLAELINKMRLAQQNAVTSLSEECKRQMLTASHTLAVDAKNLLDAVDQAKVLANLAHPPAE
HUVEC prolif 384 – human endothelial cell proliferation inhibition | AID 648 | HUVEC proliferation, CellTiter-Glo luminescence, 72 h; stronger effect = lower value | viability, % at 10 µM (by protocol) | 86,000 compounds, 1.1% hits;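 active means viability at or below 30%; inactive means viability above 30%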;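 further: 100% = median luminescence of DMSO-only cell control wells on each plate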
Fibroblast inh – blocks proliferation of human lung fibroblasts | AID 719 | viability, % at 10 µM | LL 47 human lung fibroblast viability, ATP luminescence; stronger effect = lower value | 85,000 compounds, 1.1% hits;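 active means viability at or below 50% in the single dose screen; inactive means viability above 50%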;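 further: compound exposure lasted 72 h before the ATP readout; 100% = median luminescence of untreated cell-only wells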
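Times – overnight cell rest, 72 h compound treatment at 37 °C · Test system – human lung fibroblast line LL 47, low passage · Amount – 1,150 cells in each well · Controls – cell-only wells, no compound · Doses – 0.1% DMSO in all compound wells · Measured by – CellTiter-Glo luminescence · Buffer or medium – IMEM plus 15% FBS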
* marks the source's active call; other numbers are inactive results; / = not tested or not shown.

SMILES	HCT116 bCat-KO	H69AR inhibit	PTEN del growth	Pyk2 oligo antag	HUVEC prolif 384	Fibroblast inh
O=C(CSc1nnc(-c2cccnc2)n1CCN1CCCCC1)Nc1cccc(Cl)c1	90.0	/	87.6	/	/	/
O=C(C1CC1)N1CCC(c2nc(-c3ccc(S(=O)(=O)N4CCCC4)cc3)no2)CC1	97.0	92.8	71.7	0.92	98.3	109.2
CCn1c2ccccc2c2cc(/C=N/n3cn[nH]c3=S)ccc21	69.7	15.2*	56.1	-1.09	76.0	84.9
COc1ccc(NS(=O)(=O)c2ccc(S(=O)(=O)N3CCCC3)cc2)cc1Cl	73.5	/	74.2	0.98	/	/
O=C(COC(=O)c1cccc(S(=O)(=O)N2CCc3ccccc32)c1)Nc1ccc(Cl)cn1	84.9	/	87.0	/	/	/
c1cncc(C2Nc3ccccc3-c3nc4ccccc4n32)c1 (stereo not given)	85.7	82.5	89.0	-3.28*	97.5	93.2
O=C(N/N=C/c1ccc([N+](=O)[O-])s1)c1cccc(Br)c1	7.4	38.9*	4.1	-0.18	30.2	2.6*
CC1=C(C(=O)Nc2cc(-c3cccc(F)c3)[nH]n2)C2(CCCCC2)OC1=O	58.3	31.9*	73.6	/	76.5	76.3
CC(C)NCC(O)Cn1c2c(c3ccccc31)CCc1c-2cnn1-c1ccccc1 (stereo not given)	1.5*	/	2.0*	1.53	/	/
CCc1nnc(NC(=O)CSc2nc(C)c3c(c2C#N)CCCC3)s1	57.9	24.2*	38.8	-3.37*	59.3	93.8
CC(=O)C(=Nc1ccc(Cl)cc1Cl)NNc1cccc(Cl)c1	68.9	90.8	65.4	-0.88	103.9	90.6
CCOc1ccc(-c2nc(N)ncc2Oc2ccccc2Br)c(O)c1	79.9	85.1	67.9	-2.16	93.0	88.3
CSc1nc(SCC(=O)NC(c2ccccc2)c2ccccc2)c2c3c(sc2n1)CN(C)CC3	70.5	11.9*	33.0	0.18	30.6	48.3*
COC(=O)c1ccc(/C=C(\C#N)C(=O)NC(C)c2ccccc2)cc1 (stereo not given)	3.7*	/	1.6*	/	/	/
O=C1c2cccc3cccc(c23)C(=O)N1CC1CCN(CC(O)COCc2ccc3c(c2)OCO3)CC1 (stereo not given)	7.5	/	21.5	/	/	/
C=CCN1C(=O)C(O)(CC(=O)c2ccc(N)cc2)c2ccccc21 (stereo not given)	97.6	/	99.8	0.61	/	/
Cc1ccc(OCC(O)Cn2c3ccccc3c3ccccc32)cc1 (stereo not given)	66.1	/	57.5	-0.37	/	/
Nc1nc(CN2CCC(Cc3ccccc3)CC2)nc(Nc2ccccc2)n1	56.2	30.1*	68.6	-0.72	60.5	66.9
CCN(c1ccccc1)S(=O)(=O)c1ccc(Cl)c(NC(=O)CSc2nncs2)c1	97.3	/	71.3	/	/	/
Cc1cc(C)c(S(=O)(=O)N2CCCCC2)c(C)c1N(C)S(=O)(=O)c1ccccc1	77.4	/	77.2	-2.01	/	/
COc1ccc(C)cc1N1C(=N)/C(=C2/Nc3ccccc3S2)C(c2ccccc2)C1=O (stereo not given)	1.6*	/	1.7*	/	/	/
CCCCCCn1c(COc2ccccc2F)nnc1SCC(=O)N1c2ccccc2NC(=O)C1(C)C	1.2*	0.8*	1.1*	0.02	67.2	83.5
COc1ccc(C2Nc3ccc4ccccc4c3-c3c2c(=O)oc2ccccc32)cc1 (stereo not given)	3.2*	/	1.5*	-2.66	/	/
COc1cc(/C=N\n2cnnc2)ccc1OCC(=O)Nc1ccc(C)cc1	89.1	84.2	75.8	-0.45	90.4	93.7
c1ccc(CCc2ccccc2-c2nc(-c3cccnc3)no2)cc1	73.2	89.9	66.3	-1.3	102.8	87.5
SMILES	HCT116 bCat-KO	H69AR inhibit	PTEN del growth	Pyk2 oligo antag	HUVEC prolif 384	Fibroblast inh
CC1=C(CC(=O)c2ccccc2)C(=O)c2ccccc2C1=O	2.2*	/	2.0*	-1.13	/	/
N#CC1(C#N)COC23CCCCC2C1(C#N)C(=N)O3 (stereo not given)	96.2	8.2*	101.6	-0.3	77.7	66.0
CC(=O)N(CN1C(=O)c2ccccc2C1=O)c1ccc2c(c1)oc1ccccc12	100.7	/	101.2	/	/	/
CCCCN(C(=O)c1ccc(Cl)cc1)C1CC2CCC(C1)N2C (stereo not given)	93.7	35.7*	91.7	/	87.2	89.8
Cc1[nH]n(-c2ccc([N+](=O)[O-])cc2)c(=O)c1C=NCCc1c(C)[nH]c2ccccc12	60.7	/	59.6	/	/	/
COc1ccc(N2CCN(C(c3cc(OC)ccc3OC)c3nnnn3Cc3ccco3)CC2)cc1 (stereo not given)	90.1	/	84.0	-3.18*	/	/
Cc1ccc(-c2nc3ccccc3[nH]2)cc1NC(=O)c1sc2cc(Cl)ccc2c1Cl	100.9	/	101.9	/	/	/
COc1ccc(CCn2c(N3CCN(Cc4ccccc4)CC3)nc3c2c(=O)[nH]c(=O)n3C)cc1	98.7	33.4*	91.0	-0.79	84.6	98.3
CCC1Oc2ccc(C)cc2N(CC(=O)N(Cc2ccc3c(c2)OCO3)CC2CCCO2)C1=O (stereo not given)	78.9	50.3	69.9	-0.94	95.6	104.5
COc1ccccc1CNC(=O)COC(=O)[C@H](Cc1c[nH]c2ccccc12)NC(=O)c1cccs1	81.9	/	98.7	/	/	/
O=C(CNC(=O)c1ccc2ccccc2c1)OCC(=O)N1CCN(S(=O)(=O)c2ccc3ccccc3c2)CC1	83.2	/	88.1	/	/	/
COc1ccc(-c2nn(-c3ccccc3)cc2/C=N/NC(=O)c2ccc(Br)o2)cc1	5.0*	/	6.1	-3.12*	/	/
CCN(C(=O)CN1CCN(S(=O)(=O)c2cc(Cl)ccc2Cl)CC1)c1c(N)n(Cc2ccccc2)c(=O)[nH]c1=O	90.0	/	98.0	/	/	/
Cc1nn(-c2ccccc2)c2nc(-c3ccncc3)cc(C(=O)NCc3ccco3)c12	60.3	31.3*	53.7	-1.05	69.8	92.3
CCCC1=C(C(=O)OCC)C(c2ccc(N(C)C)cc2)n2ncnc2N1 (stereo not given)	109.4	74.1	93.5	-1.32	104.0	91.6
COc1cccc(-c2nc(NC(C)(C)C)c3ccccc3n2)c1O	78.5	32.5*	75.1	-1.17	67.2	80.0
CCOc1ccc(NCc2nnc(SCC(=O)Nc3nc(-c4ccccc4)cs3)n2-c2ccccc2)cc1	1.3*	/	1.0*	/	/	/
COc1ccc(NS(=O)(=O)c2cc(OC)ccc2NC(=O)c2cc(C)oc2C)cc1	22.3	21.4*	27.0	-0.17	56.1	67.1
Cc1ccc2[nH]c3c(c2c1)CCCC3=O	91.8	89.1	91.8	-0.56	27.2*	87.4
Cc1cc(NCCCO)n2c(nc3ccccc32)c1C#N	104.2	/	98.2	/	/	/
CCOC(=O)COc1ccc(S(=O)(=O)Nc2ccc3c(c2)OCO3)cc1	112.4	99.6	99.0	-0.35	40.6	63.1
Cc1ccc(S(=O)(=O)N=S(CC2CC2(Cl)Cl)CC2CC2(Cl)Cl)cc1 (stereo not given)	84.8	54.1	86.9	-0.57	92.3	95.7
CC(C)Sc1nc(-c2cccs2)nc2c1c(=O)n(C)c(=O)n2C	/	18.9*	/	/	84.3	65.7
Cc1cc(C)n(-c2nnc3n2N=C(c2ccccc2)CS3)n1	99.6	81.8	104.5	-0.15	88.0	104.9
COc1ccc(C2CC(c3ccccc3)=NN2C(=O)COC(=O)c2cc(S(=O)(=O)N3CCOCC3)ccc2F)cc1 (stereo not given)	83.4	/	84.8	/	/	/
